Data on nine compounds can be found in ChEMBL document CHEMBL1137361, “WB4101-related compounds: new, subtype-selective alpha1-adrenoreceptor antagonists (or inverse agonists?)” (J Med Chem, 2006).

Active and inactive are the calls of the source. The calls are words filed in the database; no cut-off is given here.

Assay [1] addresses T1, Alpha-1B adrenergic receptor (Rattus norvegicus, UniProt P15823).
T1 sequence (P15823 whole entry): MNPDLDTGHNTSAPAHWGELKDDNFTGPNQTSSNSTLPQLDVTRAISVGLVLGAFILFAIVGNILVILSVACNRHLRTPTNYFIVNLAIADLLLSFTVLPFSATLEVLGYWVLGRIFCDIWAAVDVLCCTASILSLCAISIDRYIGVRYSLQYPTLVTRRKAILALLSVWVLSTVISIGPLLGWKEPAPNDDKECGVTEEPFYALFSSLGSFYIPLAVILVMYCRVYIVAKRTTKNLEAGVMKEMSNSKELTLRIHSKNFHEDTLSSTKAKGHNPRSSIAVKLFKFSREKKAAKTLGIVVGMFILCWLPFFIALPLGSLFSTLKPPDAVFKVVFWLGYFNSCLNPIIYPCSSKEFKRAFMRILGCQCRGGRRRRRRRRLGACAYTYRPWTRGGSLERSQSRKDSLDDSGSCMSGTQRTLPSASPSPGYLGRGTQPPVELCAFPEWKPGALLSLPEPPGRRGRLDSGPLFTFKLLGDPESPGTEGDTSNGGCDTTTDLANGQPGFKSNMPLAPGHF
The assay can be described thus: Activity at adrenergic alpha 1B receptor assessed as antagonsim of phenylephrine-induced contraction of Sprague-Dawley rat spleen. The assay is classed as functional, tissue-based. The following applies: read-out: pA2 (converted). The essentials: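 Rat spleen contracted with (-)-phenylephrine. Blocking activity was measured as antagonism of the contraction.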

Assay [2] deals with T2, Alpha-1A adrenergic receptor (Rattus norvegicus, UniProt P43140).
T2 sequence (P43140 whole entry): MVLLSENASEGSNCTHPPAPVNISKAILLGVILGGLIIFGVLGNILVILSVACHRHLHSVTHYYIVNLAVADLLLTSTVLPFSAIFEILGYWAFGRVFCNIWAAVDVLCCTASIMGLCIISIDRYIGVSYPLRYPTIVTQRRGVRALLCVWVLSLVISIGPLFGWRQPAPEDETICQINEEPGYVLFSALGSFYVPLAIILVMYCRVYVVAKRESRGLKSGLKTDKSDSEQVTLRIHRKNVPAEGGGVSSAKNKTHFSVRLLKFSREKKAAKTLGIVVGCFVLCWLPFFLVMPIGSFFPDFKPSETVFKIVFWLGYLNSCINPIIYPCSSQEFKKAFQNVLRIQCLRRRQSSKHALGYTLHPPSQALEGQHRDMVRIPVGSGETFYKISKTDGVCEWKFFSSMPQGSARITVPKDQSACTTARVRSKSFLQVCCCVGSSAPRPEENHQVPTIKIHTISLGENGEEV
The assay can be described thus: Activity at adrenergic alpha 1A receptor assessed as antagonism of noradrenaline-induced contraction of Sprague-Dawley rat vas deferens. It is filed as functional, tissue-based. The note with it: read-out: pA2 (converted). The gist of the method: (§1)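 Rat vas deferens, prostatic portion. Contraction was induced with (-)-noradrenaline, and blocking activity was measured as antagonism of that contraction.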

Assay [3] has as its target Alpha adrenergic receptor (1a and 1d) (Homo sapiens) (UniProt P35348+P25100). The assay can be described thus: Selectivity for human adrenergic alpha 1A receptor over human adrenergic alpha 1D receptor.
For assay [4], the target named is T3, Alpha-1A adrenergic receptor (Homo sapiens, UniProt P35348).
T3 sequence (P35348 whole entry): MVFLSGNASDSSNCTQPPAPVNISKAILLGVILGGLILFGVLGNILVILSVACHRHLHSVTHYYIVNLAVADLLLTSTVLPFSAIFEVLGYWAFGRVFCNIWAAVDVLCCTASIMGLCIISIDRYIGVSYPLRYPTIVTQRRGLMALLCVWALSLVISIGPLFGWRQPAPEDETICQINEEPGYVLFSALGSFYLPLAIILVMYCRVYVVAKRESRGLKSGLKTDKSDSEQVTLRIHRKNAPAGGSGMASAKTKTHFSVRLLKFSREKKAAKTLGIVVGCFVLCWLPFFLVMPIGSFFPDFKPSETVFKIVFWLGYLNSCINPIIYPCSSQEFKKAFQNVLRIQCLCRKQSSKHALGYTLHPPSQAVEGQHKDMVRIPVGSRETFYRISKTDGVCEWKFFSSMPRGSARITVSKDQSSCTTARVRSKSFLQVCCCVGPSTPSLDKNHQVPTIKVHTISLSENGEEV
The assay can be described thus: Displacement of [3H]prazosin from cloned human adrenergic alpha 1A receptor expressed in CHO cells. The assay is classed as cell-based. The gist of the method:
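Radioligand binding with [3H]prazosin as the label. Membranes came from CHO cells expressing the cloned human receptor. Affinity is expressed as pKi.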

The target of assay [5] is T4, Alpha-2A adrenergic receptor (Rattus norvegicus, UniProt P22909).
T4 sequence (P22909 whole entry): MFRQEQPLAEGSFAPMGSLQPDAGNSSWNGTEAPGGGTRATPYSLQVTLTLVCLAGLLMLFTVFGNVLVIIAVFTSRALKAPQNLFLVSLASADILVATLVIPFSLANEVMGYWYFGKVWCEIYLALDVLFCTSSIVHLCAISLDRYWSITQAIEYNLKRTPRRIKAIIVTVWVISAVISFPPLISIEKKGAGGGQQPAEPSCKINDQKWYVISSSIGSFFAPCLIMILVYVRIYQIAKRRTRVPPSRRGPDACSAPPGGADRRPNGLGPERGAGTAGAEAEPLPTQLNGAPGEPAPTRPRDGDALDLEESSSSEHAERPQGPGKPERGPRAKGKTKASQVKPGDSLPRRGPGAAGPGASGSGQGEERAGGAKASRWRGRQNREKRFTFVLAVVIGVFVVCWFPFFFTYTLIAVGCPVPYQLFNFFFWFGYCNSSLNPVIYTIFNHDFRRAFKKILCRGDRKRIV
Description: Activity at adrenergic alpha 2A receptor assessed as antagonism on clonidine-inhibited twitch responses of field-stimulated Sprague-Dawley rat vas deferens. The following applies: read-out: pA2 (converted).

Assay [6] is filed under the species Cavia porcellus. The assay can be described thus: Inverse agonist effect on calcium-induced increase in resting tension of calcium-depleted guinea pig thoracic aorta at 10 nM. The assay is classed as functional. The gist of the method:
(§2)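 Guinea pig thoracic aorta was calcium-depleted and preincubated with antagonist, then challenged with Ca2+. The Ca2+-induced increase in resting tone was compared with the increase after the same Ca2+ challenge in the absence of antagonist.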

Assay [7] deals with T2, Alpha-1A adrenergic receptor. The assay can be described thus: Activity at adrenergic alpha 1A receptor assessed as antagonsim of noradrenaline-induced contraction of […]. The assay is classed as functional, tissue-based, Sprague-Dawley. The note with it: read-out: pA2 (converted). The essentials: as §1
For assay [8], the species on record is Cavia porcellus. Description: Inverse agonist effect on calcium-induced increase in resting tension of calcium-depleted guinea pig thoracic aorta at 100 nM. It is filed as functional. The gist of the method: as §2

Chain of Alpha adrenergic receptor (1a and 1d) (Homo sapiens) (P25100 whole entry, looked up, one chain of several): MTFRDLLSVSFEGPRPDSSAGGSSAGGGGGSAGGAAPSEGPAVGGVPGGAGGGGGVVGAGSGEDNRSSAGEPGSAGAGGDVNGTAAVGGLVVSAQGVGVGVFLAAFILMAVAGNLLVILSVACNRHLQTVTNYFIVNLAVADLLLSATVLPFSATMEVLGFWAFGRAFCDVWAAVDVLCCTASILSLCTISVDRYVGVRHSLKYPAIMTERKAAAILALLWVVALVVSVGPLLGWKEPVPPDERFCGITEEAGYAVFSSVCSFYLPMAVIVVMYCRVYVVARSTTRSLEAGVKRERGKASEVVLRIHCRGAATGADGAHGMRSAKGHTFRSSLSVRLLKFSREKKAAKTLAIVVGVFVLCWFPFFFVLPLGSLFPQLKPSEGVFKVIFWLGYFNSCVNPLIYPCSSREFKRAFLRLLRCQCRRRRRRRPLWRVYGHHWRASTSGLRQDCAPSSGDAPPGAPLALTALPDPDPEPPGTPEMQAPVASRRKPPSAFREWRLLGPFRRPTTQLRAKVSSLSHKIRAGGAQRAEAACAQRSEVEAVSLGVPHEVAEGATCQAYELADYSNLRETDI

As for `COc1cccc(OC)c1OCCNC[C@H]1COc2cc3c(cc2O1)CCCC3`, the Kb in assay [1] is 2630 nM; in assay [2], over 10000 nM. Also, the Selectivity ratio in assay [3] turned out to be 13.5. The compound further gave an inhibitory constant (Ki) in assay [4] of 25.1 nM.

For the compound `COc1ccc2c(c1OCCNC[C@H]1COc3ccccc3O1)CCCC2`, the figures for the Kb in assay [1] and in assay [2] were 4.47 nM and 91.2 nM, respectively. The Selectivity ratio in assay [3] turned out to be 5.1. This compound showed a Ki in assay [4] of 2.82 nM.

For the compound `COc1cc(-c2ccccc2)ccc1OCCNC[C@H]1COc2ccccc2O1`, the Kb in assay [1] is 132 nM; in assay [2] it was 759 nM. Also, the Selectivity ratio in assay [3] was 2.5. In assay [4], this compound showed a Ki of 87.1 nM.

As for `COc1cccc(OC)c1OCCNC[C@H]1COc2cc3ccccc3cc2O1`, the Kb is 2450 nM in assay [1], 3470 nM in assay [2] and over 10000 nM in assay [5]. The Selectivity ratio in assay [3] was found to be 12.3. This compound also had a Ki in assay [4] of 33.9 nM.

On to `COc1ccc(-c2ccccc2)cc1OCCNC[C@H]1COc2ccccc2O1`, for which the Kb is 135 nM in assay [1] and over 10000 nM in assay [2]. Moreover, the Selectivity ratio in assay [3] amounted to 2.7. The inhibition constant Ki in assay [4] was 5.62 nM.

As for `COc1ccc2ccccc2c1OCCNC[C@@H]1COc2ccccc2O1`, the Kb is 14.8 nM in assay [1], 58.9 nM in assay [2] and 631 nM in assay [5]. In addition, in assay [3], the Selectivity ratio is 4.9. The compound also showed a Ki in assay [4] of 4.57 nM. Further, the outcome in assay [6] was inactive.

Consider `COc1ccc2ccccc2c1OCCNC[C@H]1COc2cc3c(cc2O1)CCCC3`, for which the Kb in assay [7] was 42.7 nM; in assay [1], over 10000 nM; in assay [2], 10.5 nM; in assay [5], over 10000 nM. The Selectivity ratio in assay [3] came out at 2.2. Moreover, the result in assay [8] was Active. In assay [4], the Ki is 66.1 nM.

Consider `COc1cccc(-c2ccccc2)c1OCCNC[C@H]1COc2ccccc2O1`, for which the figures for the Kb in assay [1] and in assay [2] were 7.59 nM and 6.17 nM, respectively. Besides, the Selectivity ratio in assay [3] turned out to be 2.8. The same compound had an inhibitory constant (Ki) in assay [4] of 1.2 nM. Besides, the outcome in assay [6] was inactive.

Take `COc1ccc2ccccc2c1OCCNC[C@H]1COc2ccccc2O1`: the Kb in assay [1] is 0.204 nM; in assay [2], 1.1 nM; in assay [5], 1350 nM. In addition, the Selectivity ratio in assay [3] came out at 4.2. This compound also showed an inhibitory constant (Ki) in assay [4] of 1.58 nM. Besides, the result in assay [6] was Active.
